Values after ≈ are worked out from the molar mass of the structure shown. Active and inactive are the calls of the source. The rule behind the calls is not given here.
Columns and labels:
Escherichia coli = assay: Antimicrobial activity against Escherichia coli ATCC 25922; format: functional
[1] = tested on: Staphylococcus epidermidis; assay: Antimicrobial activity against methicillin-resistant Staphylococcus epidermidis ATCC 27626; format: functional
How it was run: (§1)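 MIC screen run at a contract lab. Each compound, as its ditrifluoroacetate salt, tested in duplicate at 200, 100, 50, 35, 15, 10, 5, 2.5, 1 and 0.5 μg/mL. Molar values calculated from the salt form. Gentamicin used as positive control.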

Staphylococcus aureus [2] = assay: Antimicrobial activity against methicillin-resistant Staphylococcus aureus ATCC 33591; format: functional; how it was run: as §1
Staphylococcus aureus [3] = assay: Antimicrobial activity against Staphylococcus aureus ATCC 25923; format: functional
[4] = Hemolytic activity against human RBC assessed as hemoglobin release after 1 hr; format: ADME, cell-based; conditions: Erythrocyte
How it was run: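 Heparinized human blood freed of plasma by centrifugation, washed three times in 37 °C PBS, diluted to 10% hematocrit and added to compound in PBS (1–1000 μg/mL) to 1% v/v erythrocytes. PBS negative, 0.1% v/v Triton X-100 positive control.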

[5] = Therapeutic index, ratio of EC50 for human RBC hemolytic activity to MIC for methicillin-resistant Staphylococcus aureus ATCC 33591; conditions: human red blood cells (RBC), read-out: TI
How it was run: (§2)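 Index taken as hemolytic EC50 divided by MIC for each strain. Hemolysis: human RBCs from heparinized blood, washed with 37 °C PBS, diluted to 10% hematocrit. Cells exposed at 1% v/v final to compound in PBS at 1–1000 μg/mL for 1 h at 37 °C with agitation. Hemoglobin read by supernatant A405 against PBS and 0.1% Triton X-100 controls. MICs in duplicate at 0.5–200 μg/mL.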

[6] = Therapeutic index, ratio of EC50 for human RBC hemolytic activity to MIC for methicillin-resistant Staphylococcus epidermidis ATCC 27626; conditions: human red blood cells (RBC), read-out: TI; how it was run: as §2
[7] = Therapeutic index, ratio of EC50 for human RBC hemolytic activity to MIC for Staphylococcus aureus ATCC 25923; conditions: human red blood cells (RBC), read-out: TI; how it was run: as §2
[8] = Therapeutic index, ratio of EC50 for human RBC hemolytic activity to MIC for Escherichia coli ATCC 25922; conditions: human red blood cells (RBC), read-out: TI; how it was run: as §2
Pseudomonas aeruginosa = assay: Antimicrobial activity against Pseudomonas aeruginosa ATCC 27853; format: functional
[9] = Therapeutic index, ratio of EC50 for human RBC hemolytic activity to MIC for Pseudomonas aeruginosa ATCC 27853; conditions: human red blood cells (RBC), read-out: TI; how it was run: as §2
Staphylococcus aureus [10] = assay: Antimicrobial activity against Staphylococcus aureus assessed as cell wall mesosome structure and septum of bacteria at 117 uM after 3 hrs by transmission electron microscopy; format: functional, organism-based
Staphylococcus aureus [11] = assay: Antimicrobial activity against Staphylococcus aureus assessed as cell wall mesosome structure and septum of bacteria at 234 uM after 2 hrs by transmission electron microscopy; format: functional, organism-based
[12] = Permeability of the compound across phospholipid vesicle based barrier model at pH 7.4; format: ADME
How it was run: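 Passive diffusion through phospholipid vesicle-based barriers (egg lipid extract, ~82% phosphatidylcholine) on filter inserts at room temperature. Donor in phosphate buffer pH 7.4, or pH 5.5 for a poorly soluble compound; acceptor always pH 7.4. Inserts moved to fresh acceptor wells; UV 230 nm at 1, 2, 3, 3.5, 4, 4.5, 5 h; barrier resistance checked afterwards.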

In the case of `CN1CCN(C(=O)C(CN)(CCCc2ccccc2)CCCc2ccccc2)CC1`, the MIC (Escherichia coli) is reported as 315 µM (≈ 128 µg/mL), the MIC [1] is reported as 315 µM (≈ 128 µg/mL) and the MIC (Staphylococcus aureus [2]) is reported as 315 µM (≈ 128 µg/mL). It also gave an MIC (Staphylococcus aureus [3]) of 315 µM (≈ 128 µg/mL).
Work on `NCCNC(=O)C(CN)(Cc1ccc(C(F)(F)F)cc1)Cc1ccc(C(F)(F)F)cc1.O=C(O)C(F)(F)F.O=C(O)C(F)(F)F` yielded an EC50 [4] of 425 µM, an MIC (Escherichia coli) of 52 µM and an MIC [1] of 15 µM. The MIC (Staphylococcus aureus [2]) was 7.4 µM, the MIC (Staphylococcus aureus [3]) was 15 µM and the selectivity ratio [5] was 57. It also gave a selectivity ratio [6] of 28, a selectivity ratio [7] of 28 and a selectivity ratio [8] of 8.
For `NCCNC(=O)C(CN)(CCCc1ccccc1)CCCc1ccccc1.O=C(O)C(F)(F)F.O=C(O)C(F)(F)F`, the EC50 [4] was 1380 µM, the MIC (Escherichia coli) was 336 µM and the MIC [1] was 25 µM. The MIC (Staphylococcus aureus [2]) was 59 µM, the MIC (Staphylococcus aureus [3]) was 71 µM and the selectivity ratio [5] was 23. The selectivity ratio [6] was 55, the selectivity ratio [7] was 19 and the selectivity ratio [8] was 4.1.
Compound `CN(C)CCNC(=O)C(CN)(Cc1ccc(C(C)(C)C)cc1)Cc1ccc(C(C)(C)C)cc1.O=C(O)C(F)(F)F.O=C(O)C(F)(F)F` has an EC50 [4] of 274 µM, an MIC (Pseudomonas aeruginosa) of 74 µM and an MIC (Escherichia coli) of 7.4 µM. For the same compound, the MIC [1] was 3.7 µM, the MIC (Staphylococcus aureus [2]) was 7.4 µM and the MIC (Staphylococcus aureus [3]) was 7.4 µM. It also gave a selectivity ratio [5] of 37, a selectivity ratio [6] of 74 and a selectivity ratio [7] of 37. It also gave a selectivity ratio [8] of 37 and a selectivity ratio [9] of 3.7.
Work on `CN(C)CCN1CCN(C(=O)C(CN)(Cc2ccc(C(F)(F)F)cc2)Cc2ccc(C(F)(F)F)cc2)CC1.O=C(O)C(F)(F)F.O=C(O)C(F)(F)F` yielded an EC50 [4] of 1120 µM, an MIC (Escherichia coli) of 129 µM and an MIC [1] of 65 µM. The MIC (Staphylococcus aureus [2]) was 6.5 µM, the MIC (Staphylococcus aureus [3]) was 45 µM and the selectivity ratio [5] was 172. For the same compound, the selectivity ratio [6] was 17, the selectivity ratio [7] was 25 and the selectivity ratio [8] was 8.6.
`NCCNC(=O)C(CN)(Cc1ccc2ccccc2c1)Cc1ccc2ccccc2c1.O=C(O)C(F)(F)F.O=C(O)C(F)(F)F` gave an EC50 [4] of 457 µM, an MIC (Pseudomonas aeruginosa) of 55 µM and an MIC (Escherichia coli) of 24 µM. For the same compound, the MIC [1] was 3.9 µM, the MIC (Staphylococcus aureus [2]) was 7.8 µM and the MIC (Staphylococcus aureus [3]) was 3.9 µM. For the same compound, the selectivity ratio [5] was 59, the selectivity ratio [6] was 117 and the selectivity ratio [7] was 117. The selectivity ratio [8] was 19, the selectivity ratio [9] was 8.3 and the Activity (Staphylococcus aureus [10]) was “Active”. The Activity (Staphylococcus aureus [11]) was “Active”.
In the case of `CN1CCN(C(=O)C(CN)(Cc2ccc(C(F)(F)F)cc2)Cc2ccc(C(F)(F)F)cc2)CC1.O=C(O)C(F)(F)F.O=C(O)C(F)(F)F`, the EC50 [4] is reported as 525 µM, the MIC (Escherichia coli) is reported as 70 µM and the MIC [1] is reported as 70 µM. The MIC (Staphylococcus aureus [2]) was 14 µM, the MIC (Staphylococcus aureus [3]) was 49 µM and the selectivity ratio [5] was 38. It also gave a selectivity ratio [6] of 7.5, a selectivity ratio [7] of 11 and a selectivity ratio [8] of 7.5.
`CN(C)CCNC(=O)C(CN)(Cc1ccc2ccccc2c1)Cc1ccc2ccccc2c1.O=C(O)C(F)(F)F.O=C(O)C(F)(F)F` gave an EC50 [4] of 117 µM, an MIC (Pseudomonas aeruginosa) of 300 µM and an MIC (Escherichia coli) of 23 µM. The MIC [1] was 7.5 µM, the MIC (Staphylococcus aureus [2]) was 7.5 µM and the MIC (Staphylococcus aureus [3]) was 7.5 µM. For the same compound, the selectivity ratio [5] was 16, the selectivity ratio [6] was 16 and the selectivity ratio [7] was 16. The selectivity ratio [8] was 5.1, the selectivity ratio [9] was 0.4 and the permeability [12] was “permeable”.
Work on `CN1CCN(C(=O)C(CN)(Cc2ccc3ccccc3c2)Cc2ccc3ccccc3c2)CC1.O=C(O)C(F)(F)F.O=C(O)C(F)(F)F` yielded an EC50 [4] of 303 µM, an MIC (Escherichia coli) of 22 µM and an MIC [1] of 15 µM. For the same compound, the MIC (Staphylococcus aureus [2]) was 7.4 µM, the MIC (Staphylococcus aureus [3]) was 15 µM and the selectivity ratio [5] was 41. The selectivity ratio [6] was 20, the selectivity ratio [7] was 20 and the selectivity ratio [8] was 14. For the same compound, the permeability [12] was “permeable”.
With `CN(C)CCN1CCN(C(=O)C(CN)(Cc2ccc(C(C)(C)C)cc2)Cc2ccc(C(C)(C)C)cc2)CC1.O=C(O)C(F)(F)F.O=C(O)C(F)(F)F` the EC50 [4] was 337 µM, the MIC (Pseudomonas aeruginosa) was 255 µM and the MIC (Escherichia coli) was 13 µM. It also gave an MIC [1] of 13 µM, an MIC (Staphylococcus aureus [2]) of 13 µM and an MIC (Staphylococcus aureus [3]) of 13 µM. For the same compound, the selectivity ratio [5] was 26, the selectivity ratio [6] was 26 and the selectivity ratio [7] was 26. It also gave a selectivity ratio [8] of 26 and a selectivity ratio [9] of 1.3.
With `CC(C)(C)c1ccc(CC(CN)(Cc2ccc(C(C)(C)C)cc2)C(=O)NCCN)cc1.O=C(O)C(F)(F)F.O=C(O)C(F)(F)F` the EC50 [4] was 18 µM, the MIC (Pseudomonas aeruginosa) was 23 µM and the MIC (Escherichia coli) was 7.7 µM. For the same compound, the MIC [1] was 3.8 µM, the MIC (Staphylococcus aureus [2]) was 3.8 µM and the MIC (Staphylococcus aureus [3]) was 3.8 µM. The selectivity ratio [5] was 4.7, the selectivity ratio [6] was 4.7 and the selectivity ratio [7] was 4.7. For the same compound, the selectivity ratio [8] was 2.3 and the selectivity ratio [9] was 0.8.
In the case of `CN(C)CCN1CCN(C(=O)C(CN)(Cc2ccc3ccccc3c2)Cc2ccc3ccccc3c2)CC1.O=C(O)C(F)(F)F.O=C(O)C(F)(F)F`, the EC50 [4] is reported as 409 µM, the MIC (Escherichia coli) is reported as 48 µM and the MIC [1] is reported as 14 µM. It also gave an MIC (Staphylococcus aureus [2]) of 3.4 µM, an MIC (Staphylococcus aureus [3]) of 20 µM and a selectivity ratio [5] of 120. For the same compound, the selectivity ratio [6] was 29, the selectivity ratio [7] was 20 and the selectivity ratio [8] was 8.5. The permeability [12] was “permeable”.
`CN(C)CCNC(=O)C(CN)(CCCc1ccccc1)CCCc1ccccc1.O=C(O)C(F)(F)F.O=C(O)C(F)(F)F` showed an EC50 [4] of 507 µM, an MIC (Escherichia coli) of 160 µM and an MIC [1] of 56 µM. It also gave an MIC (Staphylococcus aureus [2]) of 56 µM, an MIC (Staphylococcus aureus [3]) of 56 µM and a selectivity ratio [5] of 9.1. It also gave a selectivity ratio [6] of 9.1, a selectivity ratio [7] of 9.1 and a selectivity ratio [8] of 3.2.
Work on `CN1CCN(C(=O)C(CN)(Cc2ccc(C(C)(C)C)cc2)Cc2ccc(C(C)(C)C)cc2)CC1.O=C(O)C(F)(F)F.O=C(O)C(F)(F)F` yielded an EC50 [4] of 348 µM, an MIC (Pseudomonas aeruginosa) of 289 µM and an MIC (Escherichia coli) of 15 µM. For the same compound, the MIC [1] was 7.2 µM, the MIC (Staphylococcus aureus [2]) was 15 µM and the MIC (Staphylococcus aureus [3]) was 15 µM. The selectivity ratio [5] was 23, the selectivity ratio [6] was 48 and the selectivity ratio [7] was 23. For the same compound, the selectivity ratio [8] was 23 and the selectivity ratio [9] was 1.2.
`CN(C)CCN1CCN(C(=O)C(CN)(CCCc2ccccc2)CCCc2ccccc2)CC1` gave an MIC (Escherichia coli) of 289 µM (≈ 134 µg/mL), an MIC [1] of 72 µM (≈ 33.5 µg/mL) and an MIC (Staphylococcus aureus [2]) of 72 µM (≈ 33.5 µg/mL). For the same compound, the MIC (Staphylococcus aureus [3]) was 289 µM (≈ 134 µg/mL).
With `CN(C)CCNC(=O)C(CN)(Cc1ccc(C(F)(F)F)cc1)Cc1ccc(C(F)(F)F)cc1.O=C(O)C(F)(F)F.O=C(O)C(F)(F)F` the EC50 [4] was 468 µM, the MIC (Escherichia coli) was 50 µM and the MIC [1] was 21 µM. The MIC (Staphylococcus aureus [2]) was 7.1 µM, the MIC (Staphylococcus aureus [3]) was 14 µM and the selectivity ratio [5] was 66. For the same compound, the selectivity ratio [6] was 22, the selectivity ratio [7] was 33 and the selectivity ratio [8] was 9.4.
